Measured values as given in ChEMBL document CHEMBL3421570, “Combinatorial Libraries As a Tool for the Discovery of Novel, Broad-Spectrum Antibacterial Agents Targeting the ESKAPE Pathogens” (J Med Chem, 2015).
Calls of active or inactive are those of the source.

How the values were obtained:
Assay type in all cases: functional
[1] = system: Pseudomonas aeruginosa; assay: Antimicrobial activity against Pseudomonas aeruginosa assessed as inhibition of microbial growth after 24 hrs
Procedure, shortened: (§1)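 Broth microdilution against multidrug-resistant clinical ESKAPE isolates. Overnight cultures (TSB for Gram-positives, LB for Gram-negatives) diluted 1:1000 in fresh medium, compound in DMF (≤2.0% DMF) added at decreasing concentrations, 37°C.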

[2] = system: Enterococcus faecium; assay: Antimicrobial activity against Enterococcus faecium assessed as inhibition of microbial growth after 24 hrs; procedure, shortened: as §1
[3] = system: Staphylococcus aureus; assay: Antimicrobial activity against Staphylococcus aureus assessed as inhibition of microbial growth after 24 hrs; procedure, shortened: as §1
[4] = system: Enterobacter cloacae; assay: Antimicrobial activity against Enterobacter cloacae assessed as inhibition of microbial growth after 24 hrs; procedure, shortened: as §1
[5] = system: Klebsiella pneumoniae; assay: Antimicrobial activity against Klebsiella pneumoniae assessed as inhibition of microbial growth after 24 hrs; procedure, shortened: as §1
[6] = system: Acinetobacter baumannii; assay: Antimicrobial activity against Acinetobacter baumannii assessed as inhibition of microbial growth after 24 hrs; procedure, shortened: as §1

Measured: MIC

CCC(C)CN1CCN(CCCC[C@H]2CNC(=N)N2CC2CCCCC2)C1=N (stereo not given in full)
inactive: all assays above

CCCCCCCN1C(=N)NC[C@@H]1CCCCN1C[C@@H](CCC)N(CCc2cccc(C)c2)C1=N
inactive: all assays above

CCCCCCCN1C(=N)NC[C@@H]1CCCCN1C[C@H]([C@@H](C)CC)N(CCc2cccc(C)c2)C1=N
inactive: all assays above

CC1CCC(CN2C(=N)NC[C@@H]2CCCCN2CCNC2=N)CC1 (stereo not given in full)
inactive: all assays above

CC[C@H](C)[C@H]1CN(CCCC[C@H]2CNC(=N)N2CC2CCC(C)CC2)C(=N)N1CCc1cccc(C)c1 (stereo not given in full)
inactive: all assays above

CCC(C)CN1C(=N)N(CCCC[C@H]2CNC(=N)N2CC2CCC(C)CC2)C[C@@H]1[C@@H](C)CC (stereo not given in full)
inactive: all assays above

CCC[C@@H]1CN(CCCC[C@H]2CNC(=N)N2CC2CCCCC2)C(=N)N1
inactive: all assays above

CCC[C@@H]1CN(CCCC[C@H]2CNC(=N)N2CC2CCC(C)CC2)C(=N)N1 (stereo not given in full)
inactive: all assays above

CCC(C)CN1C(=N)N(CCCC[C@H]2CNC(=N)N2CC2CCCCC2)C[C@@H]1[C@@H](C)CC (stereo not given in full)
inactive: all assays above

CC[C@H](C)[C@H]1CN(CCCC[C@H]2CNC(=N)N2CC2CCC(C)CC2)C(=N)N1 (stereo not given in full)
inactive: all assays above

CCCCCCCN1C(=N)NC[C@@H]1CCCCN1C[C@H]([C@@H](C)CC)N(CC(C)CC)C1=N (stereo not given in full)
inactive: all assays above

CCC(C)CN1CCN(CCCC[C@H]2CNC(=N)N2CC2CCC(C)CC2)C1=N (stereo not given in full)
inactive: all assays above

CC[C@H](C)[C@H]1CN(CCCC[C@H]2CNC(=N)N2CC2CCCCC2)C(=N)N1CCc1cccc(C)c1
inactive: all assays above

CCC[C@@H]1CN(CCCC[C@H]2CNC(=N)N2CC2CCCCC2)C(=N)N1CCc1cccc(C)c1
inactive: all assays above

CCCCCCCN1C(=N)NC[C@@H]1CCCCN1C[C@@H](CCC)NC1=N
inactive: all assays above
